Shown are actives, neighbours in structure and some others; about 1.9% of the full set was active somewhere.
ASAP1 GAP inh = blocks human ASAP1-stimulated Arf1 GTP hydrolysis. AID 624377. 360,000 compounds, 0.19% hits. GDP FP detection. inhibition, % at 16.5 µM; in the data active = inhibition above about 25%;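 note: 0% = vehicle with enzyme and substrate and 100% = no enzyme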
Rtt109 Vps75 = inhibitors of Candida albicans Rtt109/Vps75 histone acetyltransferase | purified Rtt109/Vps75, ThioGlo CoA-SH fluorescence, 4 h | inhibition, % at 34.9 µM | Q5AAJ8 | 330,000 compounds, 0.16% hits;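 active = inhibition of at least 50% in every replicate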
Target sequence (Q5AAJ8 whole entry, looked up): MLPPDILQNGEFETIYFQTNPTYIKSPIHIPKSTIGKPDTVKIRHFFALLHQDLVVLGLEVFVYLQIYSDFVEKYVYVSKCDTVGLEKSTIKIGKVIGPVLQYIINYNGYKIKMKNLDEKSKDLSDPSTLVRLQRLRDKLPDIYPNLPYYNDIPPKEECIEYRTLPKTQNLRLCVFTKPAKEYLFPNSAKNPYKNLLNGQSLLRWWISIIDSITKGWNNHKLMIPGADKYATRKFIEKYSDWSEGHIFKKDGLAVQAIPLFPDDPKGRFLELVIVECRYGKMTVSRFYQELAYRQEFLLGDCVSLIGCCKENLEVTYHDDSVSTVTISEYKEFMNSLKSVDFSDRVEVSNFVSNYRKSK
Efflux pump mplx = inhibitors of Candida antifungal efflux pumps expressed in yeast; S. cerevisiae Candida pump triplex, Nile Red efflux; inhibition, % at 10 µM; 330,000 compounds, 0.44% hits;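 active = plate passing quality check with inhibition over a set limit, or well fluorescence over plate mean plus 4 SD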;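 note: Nile Red retained in pooled yeast measured as flow cytometry median fluorescence; 0% = buffer negative control and 100% = Enniatin B positive control; higher means more Nile Red kept so more efflux inhibition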
FGF22 binding-1 = shifts melting point of recombinant human FGF22 | Q9HCT0 | recombinant FGF22 thermal shift, SYPRO orange fluorescence; percent of sucrose octasulfate shift, DMSO zero | activity (Tm shift, normalised), % at 9.99 µM | 340,000 compounds, 1.5% hits | AID 651658;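 active = mean Tm shift, scaled 0 neutral to 100 positive control, at about 1.3% or above, every replicate too, limit read from the data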
Target sequence (Q9HCT0 whole entry, looked up): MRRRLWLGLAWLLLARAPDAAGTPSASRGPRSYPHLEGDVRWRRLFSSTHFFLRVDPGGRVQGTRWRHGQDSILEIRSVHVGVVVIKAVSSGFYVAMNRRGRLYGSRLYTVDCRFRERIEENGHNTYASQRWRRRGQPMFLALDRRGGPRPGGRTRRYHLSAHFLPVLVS
ARFGAP1 inh = rat ARFGAP1 inhibition | Q62848 | Arfgap1-stimulated ARF1 GTP hydrolysis, GDP FP detection | inhibition, % at 16.5 µM | 360,000 compounds, 0.26% hits | AID 651572;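 active = inhibition above a per-plate limit, mean inhibition of low control wells plus 3 SD, cut at about 25% in these data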;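 note: 0% = DMSO wells with enzyme and 100% = wells lacking Arfgap1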
Target sequence (Q62848 1-136 limits assumed): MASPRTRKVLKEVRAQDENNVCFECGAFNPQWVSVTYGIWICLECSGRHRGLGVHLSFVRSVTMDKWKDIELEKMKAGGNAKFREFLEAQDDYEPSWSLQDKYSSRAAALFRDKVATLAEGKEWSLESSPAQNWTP
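material = rat Arfgap1 catalytic domain, aa 1-136 | also added = human ARF1(Δ1-17)-GTP substrate | compound dosing = one concentration, 16.5 µM, DMSO 1.26% | times = GTP hydrolysis reaction 2 h at 25 °C | measured by = FP, GDP Alexa 633 tracer displaced from anti-GDP antibody, 620/688 nm | evaluation = percent inhibition of Arfgap1-stimulated GTP hydrolysis | replication = single well per compound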
FGF22 binding-2 = binders of human FGF22 by thermal shift; shares compounds with FGF22 binding-1; recombinant FGF22 thermal shift, SYPRO orange fluorescence; thermal shift activity, °C (ΔTm) at 38 µM; 1,000 compounds, 2% hits; AID 720646;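 active = fitted rise in melting shift crosses a set limit at or below the top valid dose tested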
SYPRO no-protein = shows thermal shift signal without protein, FGF22 counter-screen | shares compounds with FGF22 binding-1 | compound-only SYPRO orange thermal shift counter-screen, no protein | AC50, µM (series often up to 38 µM) | 1,000 compounds, 2% hits;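 active = rising signal whose fitted curve reaches the 0.54 level within the top valid dose, showing a melting point, actives reach about 13 µM in these data; inactive = the rest, including activity in the opposite direction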; note: value is where the raw curve crosses a fixed level and not half-maximal
* = called active by the depositor; i = inactive; . = no result shown; [ ] = another dose, or the depositor's remark.

SMILES | ASAP1 GAP inh | Rtt109 Vps75 | Efflux pump mplx | FGF22 binding-1 | ARFGAP1 inh | FGF22 binding-2 | SYPRO no-protein
CCN(C[C@H]1N[C@@](C)(C(=O)OC)[C@H]2C(=O)N(Cc3ccccc3)C(=O)[C@@H]12)C(=O)COC | 6.8 | -3.5 | -0.2 | -0.2 | 10.5 | . | .
COc1cc(/C=N/NC(=O)c2ccccc2)ccc1O | -8.8 | -5.7 | 0.0 | 42.3 | -3.1 | . | .
CC(=O)N1CCC(O)(c2cccc(C(F)(F)F)c2)CC1 | 6.5 | -0.9 | -0.1 | . | -0.6 | . | .
C[C@H](CO)N1C[C@H](C)[C@H](CN(C)C(=O)c2ccc3c(c2)OCO3)Oc2cc(/C=C/c3ccccc3)ccc2S1(=O)=O | . | . | . | -0.2 | . | . | .
COc1ccc(-n2c(=O)c3ccccc3n(CC(=O)NC3CCCCC3)c2=O)c(OC)c1 | 5.6 | -11.4 | 0.2 | . | 4.0 | . | .
COCCN1CCC(CO)C1 (stereo unspecified) | 0.9 | -1.4 | . | -0.2 | -2.3 | . | .
Cc1ccc(S(=O)(=O)CCN2C=CC(C(F)(F)F)=NCC2)cc1 | 12.4 | -21.1 | 0.0 | -0.1 | 5.5 | . | .
CCNC(=O)C[C@H]1CC[C@@H]2[C@H](COC[C@H](O)CN2C(=O)C2CCOCC2)O1 | . | . | . | 27.2* | . | 0.056 | i
CCOC(=O)C1CCC(CNCc2ccccc2C)CC1 (stereo unspecified) | -1.3 | 1.9 | 0.2 | 1.6* | -0.2 | 0.054 | i
COCC#Cc1ccc2c(c1)O[C@H](CN(C)C(=O)c1ccccc1)[C@@H](C)CN([C@@H](C)CO)S2(=O)=O | . | . | . | 8.3* | . | 0.172[42 µM] | i
COc1ccc(C(=O)N=c2sc3ccccc3n2C)cc1OC | 4.2 | -2.2 | 0.0 | 1.6* | 2.0 | 0.202 | i
COc1ccc(/C=N/NC(=O)c2cccc([N+](=O)[O-])c2)cc1OC(=O)c1ccccc1 | 4.9 | -1.6 | -0.2 | . | -5.1 | . | .
CC1=C2[C@@H](c3ccccc3)OB(O)C[C@@H]2n2c(=O)n(-c3ccccc3)c(=O)n2C1 | . | . | . | 1.3* | . | -0.177 | i
O=C(Nc1ccc(F)cc1)N1CCN(C(=O)C2CCCO2)CC1 (stereo unspecified) | 1.5 | -8.2 | 0.0 | 0.1 | -0.6 | . | .
COc1ccc(/C=N/NC(=O)c2cccc([N+](=O)[O-])c2)cc1OC | -5.7 | 26.4 | 0.0 | 1.6* | 4.0 | 0.034 | i
Cc1ccc(Cl)cc1NS(=O)(=O)c1ccc2c(c1)NC(=O)C(C)C(=O)N2 (stereo unspecified) | 9.1 | 5.2 | -0.1 | 1.9* | 3.3 | 0.068 | i
CC(C)[C@H]1COCc2cn(nn2)CCCC(=O)N1 | . | . | . | -0.3 | . | . | .
Cc1ccc(C(=O)NNC(=O)c2ccc(NS(=O)(=O)c3cccs3)cc2)s1 | -2.1 | 4.0 | 0.3 | 0.2 | -10.7 | . | .
Cn1cc(C(=O)c2ccc(Cl)cc2Cl)cc1C(=O)N/N=C(\N)COc1ccc(Cl)cc1 | 6.7 | . | -0.1 | -0.5 | 8.9 | . | .
CNC(=S)N/N=C(\C)c1cccc(C(F)(F)F)c1 | 4.2 | 1.6 | -0.2 | -0.2 | 13.3 | . | .
Cc1cccc(C(=O)NNC(=O)c2ccc(NS(=O)(=O)c3cccs3)cc2)c1C | -6.8 | 1.1 | -0.2 | 1.9* | -7.7 | -0.09 | i
Cc1cccnc1NC(=O)CCCN1C(=O)c2ccccc2C1=O | -10.9 | -8.0 | 0.0 | 17.1* | -1.1 | 0.217 | i
CCOC(=O)c1ccc(N2C(=O)C=C(N3CCOCC3)C2=O)cc1 | 7.2 | 6.0 | 0.3 | 0.1 | -14.0 | . | .
O=C(N/N=C/c1cc([N+](=O)[O-])c(N2CCOCC2)cc1N1CCOCC1)c1cccnc1 | -8.1 | 6.2 | -0.2 | 0.1 | -7.8 | . | .
COCC(=O)N1C[C@H]2[C@@H](c3ccccc31)[C@H](CO)N2C(=O)Nc1ccccc1F | . | . | . | 1.5* | . | -0.044 | i
SMILES | ASAP1 GAP inh | Rtt109 Vps75 | Efflux pump mplx | FGF22 binding-1 | ARFGAP1 inh | FGF22 binding-2 | SYPRO no-protein
CCOc1ccc(N2C(=O)C(CC(=O)Nc3ccc(F)cc3)N(Cc3ccccn3)C2=S)cc1 (stereo unspecified) | 6.0 | 0.7 | 0.0 | 1.7* | -5.7 | -0.354 | i
CS(=O)(=O)N1CC(=O)N2[C@@H](CO)[C@H](c3ccc(C#CCc4ccccc4)cc3)[C@@H]2C1 | . | . | . | 0.6 | . | . | .
COc1ccc(Sc2cccc(Cl)c2)c(C(=O)O)c1 | -5.4 | . | . | -0.4 | 5.3 | . | .
Fc1ccc(C2CC(c3ccc(F)cc3)n3ncnc3N2)cc1 (stereo unspecified) | 0.6 | 0.7 | 0.1 | . | 1.1 | . | .
COc1ccc(S(=O)(=O)N(C(C)=O)c2ccc(OC(C)=O)c3ccccc23)cc1[N+](=O)[O-] | 4.4 | 6.3 | -0.1 | 1.5* | 7.9 | -0.014 | i
CN1C(=O)c2cc(NC(=O)c3cccc(F)c3)ccc2OC[C@H]2O[C@@H](CC(=O)N3CCc4ccccc4C3)CC[C@H]21 | . | . | . | 1.3* | . | 0.114[42 µM] | i
CCOC(=O)n1c(O)c(N=NC(N)=S)c2cc(C)ccc21 | 6.4 | 2.3 | -0.1 | -0.1 | -15.2 | . | .
OC[C@@H]1[C@H](c2ccc(-c3cccnc3)cc2)[C@H]2CN(Cc3ccccn3)CCCCN12 | . | . | . | 1.5* | . | 0.261 | i
CCCCn1c(CNC(=O)Cc2ccccc2)nc2ccccc21 | 5.1 | -11.7 | 0.3 | 0.0 | 4.6 | . | .
COc1ccc(NC(=O)CN(C)CC(=O)Nc2cccc(C(C)=O)c2)cc1 | 7.2 | -3.1 | 0.9 | 0.1 | 1.5 | . | .
O=C(CNS(=O)(=O)c1ccccc1)OCC(=O)c1c[nH]c2ccccc12 | 10.2 | 3.9 | -0.1 | 2.1* | 6.7 | 0.102 | i
O=C(c1ccc2c(c1)OCO2)N1CC(=O)N2[C@H](C1)[C@H](c1ccc(C#CCC3CCCC3)cc1)[C@@H]2CO | . | . | . | 2.3* | . | 0.049 | i
C[C@H](CO)N1C[C@H](C)[C@H](CN(C)CC2CCCCC2)Oc2c(NC(=O)Nc3ccc4c(c3)OCO4)cccc2C1=O | . | . | . | 1.4* | . | 0.108 | i
O=C(Nc1cccc(C(F)(F)F)c1)c1cccc(NS(=O)(=O)c2ccc(O)c(C(=O)O)c2)c1 | 3.8 | 6.6 | -0.2 | 1.7* | 6.8 | 0.368 | i
COc1ccc(C)cc1NC(=O)NCc1ccco1 | -5.4 | -3.5 | 0.1 | 0.2 | -0.6 | . | .
O=C(CC1(O)C(=O)N(C/C=C/c2ccccc2)c2ccccc21)c1ccccn1 (stereo unspecified) | 0.5 | 5.4 | -0.1 | . | -12.1 | . | .
NC1=NC[C@@H](Cc2ccc(O)cc2)N1CCc1cc(C(F)(F)F)cc(C(F)(F)F)c1 | 0.3 | 1.4 | -0.1 | -0.1 | 5.8 | . | .
C[C@H]1CN([C@@H](C)CO)C(=O)Cc2cc(NC(=O)Nc3ccc(F)cc3)ccc2O[C@H]1CN(C)C | . | . | . | 0.0 | . | . | .
CCCNC(=O)N1CC(=O)N2[C@H](CO)[C@@H](c3ccc(-c4cccc(C)c4)cc3)[C@@H]2C1 | . | . | . | 2.2* | . | 0.222[42 µM] | i
Cn1cnc(S(=O)(=O)N2C[C@H](O)COC[C@@H]3O[C@@H](CC(=O)NCc4ccc(F)cc4)CC[C@H]32)c1 | . | . | . | 3.0* | . | 0.114[42 µM] | i
